According to ChEMBL document CHEMBL1133602, “A study of the relationship between biological activity and prolyl amide isomer geometry in oxytocin using 5-tert-butylproline to augment the Cys(6)-Pro(7) amide cis-isomer population” (J Med Chem, 2000):
Numbered stars: 1 amine (or outer) side, 2 acyl side, 3 side chain; on linkers, the order of the positions; unused ones are H or OH. Bridge positions count the residues as written; N and C are the ends. Square brackets hold non-standard residues; d marks the D form. Peptide text beside a SMILES is read from it. X3 = CC(C)(C)[C@H]1CC[C@@H](C(=O)[*:2])N1[*:1]; X1 = CC(C)(C)C1CC[C@@H](C(=O)[*:2])N1[*:1]; Mpa = O=C(O)CCS

What was measured:
[1] = organism: Rattus norvegicus; assay: In Vitro evaluation for the uterotonic activity in rat in the absence of Magnesium; assay type: functional
Method in brief: (§1)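 Isolated uterus from rats estrogenized 24-48 h beforehand, in Munsick solution without magnesium or with 1 mM Mg2+, oxytocin as standard. Single doses given in random order with bath changed after each response and at least 5 min between doses; cumulative doubling doses given at 1-min intervals. IU/mg from threshold doses against standard, EC50 from the curves. Uteri from 3-5 rats.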

[2] = target: T1, Oxytocin receptor (Rattus norvegicus, UniProt P70536); assay: Binding affinity against oxytocin receptor
T1 sequence (P70536 whole entry): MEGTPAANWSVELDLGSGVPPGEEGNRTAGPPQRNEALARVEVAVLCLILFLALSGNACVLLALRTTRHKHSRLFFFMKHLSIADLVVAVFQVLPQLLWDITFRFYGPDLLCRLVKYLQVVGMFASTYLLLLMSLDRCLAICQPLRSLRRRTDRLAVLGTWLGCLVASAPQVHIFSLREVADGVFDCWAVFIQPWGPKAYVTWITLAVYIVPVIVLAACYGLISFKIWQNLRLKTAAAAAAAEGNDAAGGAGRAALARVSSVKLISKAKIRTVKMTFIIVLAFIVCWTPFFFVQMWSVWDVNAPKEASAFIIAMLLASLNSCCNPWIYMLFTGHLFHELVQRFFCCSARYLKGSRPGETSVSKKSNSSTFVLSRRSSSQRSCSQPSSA
Method in brief: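 Crude rat uterine membrane fraction incubated with [3H]oxytocin (2 nM) plus peptide at 0.1-10000 nM, 30 min at 35 °C. Buffer was 50 mM HEPES pH 7.6 with 10 mM MnCl2 and 1 mg/mL bovine serum albumin. Bound and free separated by rapid filtration.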

[3] = organism: Rattus norvegicus; assay: In Vitro evaluation for the uterotonic activity in rat in the presence of 1 mM of Magnesium; assay type: functional; method in brief: as §1
[4] = organism: Rattus norvegicus; assay: Compound was evaluated for the pressor activity; assay type: functional
Method in brief: (§2)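 Male rats (220-260 g) under urethane, pretreated with phenoxybenzamine in two doses. Femoral vein cannulated for dosing and carotid artery for blood pressure. After about 30 min stabilization, i.v. bolus doses of standard or analogue given in random order. Standard curve spanned 2 × 10-5 - 2 × 10-4 mg/kg. Activity set against the standard, 3-4 animals per analogue.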

[5] = organism: Rattus norvegicus; assay: Effective concentration in rat in the presence of 1 mM of Magnesium; assay type: functional, organism-based
Method in brief: (§3)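 Isolated uterus from estrogen-primed rats (24-48 h) in Munsick solution, either without magnesium or with 1 mM Mg2+. Antagonist added 1 min before a standard oxytocin dose. EC50 is the concentration that cuts the response to a 2x agonist dose down to that of dose x; pA2 is its negative log. Uteri from 3-5 rats.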

[6] = organism: Rattus norvegicus; assay: Effective concentration in rat in the absence of Magnesium; assay type: functional, organism-based; method in brief: as §3
[7] = organism: Rattus norvegicus; assay: Compound was evaluated for the pressor activity in rat; assay type: functional; method in brief: as §2

Ki [2] | EC50 [5] | EC50 [6] | SMILES | Activity [1] | Activity [3] | Activity [4] | Activity [7]
3.2 nM | – | – | CC[C@H](C)[C@@H]1NC(=O)[C@H](Cc2ccc(O)cc2)NC(=O)CCSSC[C@@H](C(=O)N2CCC[C@H]2C(=O)N[C@@H](CC(C)C)C(=O)NCC(N)=O)NC(=O)[C@H](CC(N)=O)NC(=O)[C@H](CCC(N)=O)NC1=O [DEMOXYTOCIN] | 837 IU mg-1 | 760 IU mg-1 | 1.5 IU/mg | –
1430 nM | 450 nM | 150 nM | CC[C@H](C)[C@@H]1NC(=O)[C@H](Cc2ccc(O)cc2)NC(=O)[C@@H](N)CSSC[C@@H](C(=O)N2[C@H](C(=O)N[C@@H](CC(C)C)C(=O)NCC(N)=O)CC[C@@H]2C(C)(C)C)NC(=O)[C@H](CC(N)=O)NC(=O)[C@H](CCC(N)=O)NC1=O (H-CYIQNC[X3]LG-NH2; disulfide 1-6) [listing 1 of 2 here] | – | – | – | –
240 nM | 75 nM | 50 nM | CC[C@H](C)[C@@H]1NC(=O)[C@H](Cc2ccc(O)cc2)NC(=O)CCSSC[C@@H](C(=O)N2C(C(C)(C)C)CC[C@H]2C(=O)N[C@@H](CC(C)C)C(=O)NCC(N)=O)NC(=O)[C@H](CC(N)=O)NC(=O)[C@H](CCC(N)=O)NC1=O (stereo partly specified) ([Mpa]YIQNC[X1]LG-NH2; disulfide 1-6) | 6.1 IU mg-1 | 3 IU mg-1 | – | 0 IU/mg
– | 0.5 nM | 0.6 nM | CC[C@H](C)[C@@H]1NC(=O)[C@H](Cc2ccc(O)cc2)NC(=O)[C@@H](N)CSSC[C@@H](C(=O)N2CCC[C@H]2C(=O)N[C@@H](CC(C)C)C(=O)NCC(N)=O)NC(=O)[C@H](CC(N)=O)NC(=O)[C@H](CCC(N)=O)NC1=O [OXYTOCIN] | 450 IU mg-1 | 450 IU mg-1 | – | 5 IU/mg
– | – | – | CC[C@H](C)[C@@H]1NC(=O)[C@H](Cc2ccc(O)cc2)NC(=O)[C@@H](N)CSSC[C@@H](C(=O)N2[C@H](C(=O)N[C@@H](CC(C)C)C(=O)NCC(N)=O)CC[C@@H]2C(C)(C)C)NC(=O)[C@H](CC(N)=O)NC(=O)[C@H](CCC(N)=O)NC1=O (H-CYIQNC[X3]LG-NH2; disulfide 1-6) [listing 2 of 2 here] | 1.8 IU mg-1 | 0.5 IU mg-1 | – | 0 IU/mg
